Compound activity deposited in PubChem by Johns Hopkins Ion Channel Center.
MrgX1 allo act = human MrgX1 positive allosteric modulation, primary screen | Q96LB2 | MrgX1-HEK293, Fluo-4 calcium flux, FDSS; active compounds read high | B-score at 10 µM | actives 0.63% (n = 310,000) | AID 588675;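 active = plate-corrected calcium response at least 3 library SD above typical, normal starting fluorescence, not activating the receptor alone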;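 note: compound read alongside a low EC10 to EC30 dose of BAM8-22 agonist; peak minus trough fluorescence over baseline measured at the second addition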
Target sequence (Q96LB2 whole entry, looked up): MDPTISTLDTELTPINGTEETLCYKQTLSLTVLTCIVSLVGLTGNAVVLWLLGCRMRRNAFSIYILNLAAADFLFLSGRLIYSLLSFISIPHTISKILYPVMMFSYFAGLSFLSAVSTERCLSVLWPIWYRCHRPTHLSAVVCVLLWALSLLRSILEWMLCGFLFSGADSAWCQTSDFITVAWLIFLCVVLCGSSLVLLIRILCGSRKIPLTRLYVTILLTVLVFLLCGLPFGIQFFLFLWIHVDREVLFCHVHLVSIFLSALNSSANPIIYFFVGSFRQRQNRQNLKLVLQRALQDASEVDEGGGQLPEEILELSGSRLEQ
MrgX1 ag = human MrgX1 receptor agonism, primary screen; actives 0.44% (n = 310,000); MrgX1-HEK293 cells, Fluo-4 calcium fluorescence, agonist mode; active compounds read high; Q96LB2; B-score at 10 µM; AID 588627;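 active = calcium response B-score plate-corrected fluorescence ratio at least 3 library SD, with starting fluorescence B-score inside 5 SD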
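times = overnight plating, then 30 min 37 °C plus 30 min room-temperature dye loading | assay system = stable human MrgX1 HEK293 cell line | input = fifteen thousand cells per well | signal = kinetic calcium dye fluorescence, Fluo-4 NW | dosing = compound delivered in addition one of three | read-out = B-scored fluorescence response ratio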
RGS4 inh = inhibitors of human RGS4. P49798. HEK293 M3R/RGS4 inducible, Fluo-4 calcium flux; active compounds read high; triggered by carbachol at its EC20. B-score at 10 µM. actives 0.45% (n = 310,000);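 active = B-score, a plate-corrected calcium signal, over three deviations above library mean, with baseline fluorescence within five deviations of library mean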;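 note: RGS4 expression induced by doxycycline in cells with stable M3 receptor; B-score is computed from the integrated fluorescence ratio over baseline after carbachol; higher B-score means a larger calcium signal and so more RGS4 inhibition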
Target sequence (P49798 whole entry, looked up): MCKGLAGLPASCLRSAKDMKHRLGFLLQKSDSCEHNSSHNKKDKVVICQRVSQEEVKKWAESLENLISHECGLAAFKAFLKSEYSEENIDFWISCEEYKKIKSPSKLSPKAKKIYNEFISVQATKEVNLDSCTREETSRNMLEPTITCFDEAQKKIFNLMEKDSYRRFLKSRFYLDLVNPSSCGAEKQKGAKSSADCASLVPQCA
RGS4 act = RGS4 potentiation or activation. HEK293 M3R/inducible RGS4, carbachol calcium flux Fluo4; active compounds read low. B-score at 10 µM. actives 0.92% (n = 310,000);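 active = B-score of the integrated calcium signal more than 4 SD below the library mean, with starting fluorescence not abnormally high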;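 note: negative B-score means reduced calcium response which marks RGS4 activation or potentiation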
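Also added: carbachol at ECmax as muscarinic agonist stimulus; Assay system: HEK293 cells with stable M3R and inducible RGS4; Timing: overnight RGS4 induction, 30 min dye load 37 °C, 20 min compound RT; Measured by: Fluo4-AM (2 µM) calcium-flux fluorescence, kinetic read.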
MrgX1 antagonist = blocks BAM8-22 activation of human MrgX1 receptor. MRGX1-HEK293 calcium flux, Fluo-4, BAM8-22 antagonism; active compounds read low. AID 588676. actives 1.3% (n = 310,000). Q96LB2. B-score at 10 µM;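 active = calcium-response B-score plate-corrected more than 3 library SD below zero, starting fluorescence within 5 deviations, no agonist response on first addition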;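 note: peak minus trough fluorescence over baseline after final BAM8-22 challenge near maximal dose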
RGS4 activ val = confirmation of RGS4 activators; shares compounds with RGS4 act; HEK293 M3R/RGS4 inducible, carbachol calcium flux Fluo4; inhibition, % at 10 µM; actives 89% (n = 1,100); AID 602282;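 active = inhibition above 3 SD of the buffer control wells, cut at about 41% in these data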;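 note: signal is the integrated peak-minus-minimum Fluo4 fluorescence over baseline ratio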
M3R Ca counter = activity in cells without induced RGS4 expression; AID 602283; HEK293 M3R non-induced RGS4, Fluo4 calcium flux; after carbachol challenge at its EC90; actives 82% (n = 1,100); shares compounds with RGS4 act; inhibition, % at 10 µM;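 active = inhibition exceeding 3 SD of buffer-only control wells, cut at about 26% in these data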;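 note: percent drop in integrated peak-minus-baseline over baseline Fluo4 ratio after carbachol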
An asterisk follows results filed as active. A selection: hits, their analogues and other compounds. The true share with any hit is near 3.5%.

Screening CCN(CC1CCCN(CCc2cccc(F)c2)C1)C(=O)c1cc2ccccc2o1 (centres undefined) returned MrgX1 allo act inactive, MrgX1 ag inactive, RGS4 inh inactive, RGS4 act -7.72*, MrgX1 antagonist inactive, RGS4 activ val 78.0* and M3R Ca counter 29.8*.
For CCOC(=O)c1cc2c(ccn2C)n1Cc1cc(C)ccc1C the results were MrgX1 allo act inactive, MrgX1 ag inactive, RGS4 inh inactive, RGS4 act -8*, MrgX1 antagonist inactive, RGS4 activ val 85.0* and M3R Ca counter 30.3*.
COC(=O)C1=C(C)N(CCCC(=O)O)C(=O)NC1c1cccc(Cl)c1Cl (centres undefined) was read as MrgX1 allo act inactive, MrgX1 ag inactive, RGS4 inh inactive, RGS4 act inactive and MrgX1 antagonist inactive.
`COc1ccccc1N1CCN(C(=O)c2ccc3c(Cl)c4c(nc3c2)CCCC4)CC1` gave MrgX1 allo act inactive, MrgX1 ag inactive, RGS4 inh inactive, RGS4 act -9.74*, MrgX1 antagonist inactive, RGS4 activ val 86.5* and M3R Ca counter 78.8*.
`CCOC(=O)C1(CCCc2ccccc2)CCN(Cc2nccn2CC)CC1` gave MrgX1 allo act inactive, MrgX1 ag inactive, RGS4 inh inactive, RGS4 act -11.4*, MrgX1 antagonist inactive, RGS4 activ val 92.0* and M3R Ca counter 83.8*.
Screening COc1ccc(NC(=O)CN2CCN(C(=O)N3CCOCC3)CC2)cc1 returned MrgX1 allo act inactive, MrgX1 ag inactive, RGS4 inh inactive, RGS4 act inactive and MrgX1 antagonist inactive.
Screening CC(C)c1nc(N2CCN(C(=O)c3ccccc3)CC2)c(C#N)c2c1COC(C)(C)C2 returned MrgX1 allo act inactive, MrgX1 ag inactive, RGS4 inh inactive, RGS4 act -8.79*, MrgX1 antagonist inactive, RGS4 activ val 45.0* and M3R Ca counter 83.8*.
Screening CCOC(=O)Cc1csc(NC(=S)NC(=O)C(C)(C)C)n1 returned MrgX1 allo act inactive, MrgX1 ag inactive, RGS4 inh inactive, RGS4 act inactive and MrgX1 antagonist inactive.
Screening Cc1ccc(S(=O)(=O)n2c(CN3CCCC(C)C3)nc3ccccc32)cc1 (centres undefined) returned MrgX1 allo act inactive, MrgX1 ag inactive, RGS4 inh inactive, RGS4 act -10.5*, MrgX1 antagonist inactive, RGS4 activ val 60.0* and M3R Ca counter 83.8*.
COc1ccc(CC(=O)NCc2n[nH]c(=S)n2-c2cccc(Cl)c2)cc1 was read as MrgX1 allo act inactive, MrgX1 ag inactive, RGS4 inh inactive, RGS4 act inactive and MrgX1 antagonist inactive.
NC(=O)CSC1=N/C(=C\c2ccco2)C(=O)N1c1ccc(OC(F)F)cc1 was read as MrgX1 allo act inactive, MrgX1 ag inactive, RGS4 inh inactive, RGS4 act inactive and MrgX1 antagonist inactive.
Nc1ccc(OCc2ccccc2)cc1 was read as MrgX1 allo act inactive, MrgX1 ag inactive, RGS4 inh inactive, RGS4 act inactive and MrgX1 antagonist inactive.
CC(C)N(CC#CC(O)(c1ccccc1)c1ccccc1)CCO was read as MrgX1 allo act inactive, MrgX1 ag inactive, RGS4 inh inactive, RGS4 act -8.55*, MrgX1 antagonist inactive, RGS4 activ val 91.0* and M3R Ca counter 51.8*.
Cc1cccc(N2CCN(CCCNC(=O)c3ccc(NC(=O)C4=CSCCO4)cc3)CC2C)c1 (centres undefined) was read as MrgX1 allo act inactive, MrgX1 ag inactive, RGS4 inh inactive, RGS4 act inactive and MrgX1 antagonist inactive.
Screening O=C(c1ccc2c(Cl)c3c(nc2c1)CCCC3)N1CCN(c2ccc(F)cc2)CC1 returned MrgX1 allo act inactive, MrgX1 ag inactive, RGS4 inh inactive, RGS4 act -9.23*, MrgX1 antagonist inactive, RGS4 activ val 91.5* and M3R Ca counter 86.3*.
`CC(C)Cn1c(Br)nc2c1c(=O)n(CCC#N)c(=O)n2C` gave MrgX1 allo act inactive, MrgX1 ag inactive, RGS4 inh inactive, RGS4 act inactive and MrgX1 antagonist inactive.
`Cc1cccnc1CN1CCN(Cc2nc(C(c3ccccc3)c3ccccc3)no2)CC1` gave MrgX1 allo act inactive, MrgX1 ag inactive, RGS4 inh inactive, RGS4 act -8.72*, MrgX1 antagonist inactive, RGS4 activ val 93.0* and M3R Ca counter 82.3*.
Screening Cc1cc(O)c(C(C[N+](=O)[O-])c2ccc(Cl)cc2)c(=O)o1 (centres undefined) returned MrgX1 allo act inactive, MrgX1 ag inactive, RGS4 inh inactive, RGS4 act inactive and MrgX1 antagonist inactive.
For COc1cccc(CN2CCN(Cc3ccon3)CC2CCO)c1 (centres undefined) the results were MrgX1 allo act inactive, MrgX1 ag inactive, RGS4 inh inactive, RGS4 act inactive and MrgX1 antagonist inactive.
For COc1ccc(C2NC(=O)NC(O)(C(F)(F)F)C2C(=O)c2ccc(F)cc2)cc1 (centres undefined) the results were MrgX1 allo act inactive, MrgX1 ag inactive, RGS4 inh inactive, RGS4 act -8.78*, MrgX1 antagonist inactive, RGS4 activ val 92.0* and M3R Ca counter 83.3*.
`CCCCc1cc(O)c(CCCC)c(O)c1` gave MrgX1 allo act inactive, MrgX1 ag inactive, RGS4 inh inactive, RGS4 act -7.97*, MrgX1 antagonist -11.3*, RGS4 activ val 91.5* and M3R Ca counter 88.3*.
CC(/C=N/n1c(-c2cccnc2)n[nH]c1=S)=C\c1ccco1 was read as MrgX1 allo act inactive, MrgX1 ag inactive, RGS4 inh inactive, RGS4 act inactive and MrgX1 antagonist inactive.
Screening Cn1cc(CNC(=O)C2CCC(=O)N(Cc3ccc(Cl)cc3)C2)cn1 (centres undefined) returned MrgX1 allo act inactive, MrgX1 ag inactive, RGS4 inh inactive, RGS4 act inactive and MrgX1 antagonist inactive.
Screening Cn1c(=O)n(CCOc2ccccc2Cl)c2ccccc21 returned MrgX1 allo act inactive, MrgX1 ag inactive, RGS4 inh inactive, RGS4 act -7.82*, MrgX1 antagonist inactive, RGS4 activ val 88.0* and M3R Ca counter 39.8*.
